From ChEMBL document CHEMBL4411267, “Phloroglucinols from the Roots of Garcinia dauphinensis and Their Antiproliferative and Antiplasmodial Activities” (J Nat Prod, 2019)

Experiments:
Plasmodium falciparum = assay: Antiplasmodial activity against Plasmodium falciparum Dd2 assessed as reduction in parasite viability incubated for 72 hrs by SYBR Green I dye based assay; format: functional, organism-based; settings: Dd2, 72 h
In short: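 Ring-stage parasite cultures at 1% parasitemia and 1% hematocrit, exposed to samples for 72 h at 37 °C under 5% CO2/5% O2/90% N2. Viability read by DNA quantitation with SYBR Green I in lysis buffer (0.33 μL dye per mL, 25 μL added). IC50 by nonlinear regression curve fitting; mean ± SD of three independent experiments.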

A2780 = assay: Antiproliferative activity against human A2780 cells assessed as reduction in cell viability incubated for 48 hrs by Alamar blue assay; format: functional, cell-based; settings: A2780, 48 h
[1] = Selectivity index, ratio of IC50 for antiproliferative activity against human A2780 cells to IC50 for antiplasmodial activity against Plasmodium falciparum Dd2; format: functional

| Structure (SMILES) | IC50 (Plasmodium falciparum) | IC50 (A2780) | Ratio IC50 [1] |
| --- | --- | --- | --- |
| CC[C@H](C)C(=O)c1c(O)cc(O)c(CCC(C)(O)CCC=C(C)C)c1O (stereo partly drawn) | 5.4 µM | 6.4 µM |  |
| C=C(C)CCC(Cc1c(O)cc(O)c(C(=O)[C@@H](C)CC)c1O)/C(C)=C/CC=C(C)C (stereo partly drawn) | 12 µM | 7 µM |  |
| CC[C@H](C)C(=O)c1c(O)cc(O)c(CC2=C(C)[C@@H](CC=C(C)C)C(C)(C)CC2)c1O | 4.7 µM | 4.5 µM |  |
| C[C@@H]1CC[C@H]2[C@@H](C)C(=O)O[C@@H]3O[C@@]4(C)CC[C@@H]1[C@]32OO4 [ARTEMISININ] | 0.0085 µM |  |  |
| CC[C@H](C)C(=O)c1c(O)cc2c(c1O)C[C@@H]1C(C)(C)CCC[C@@]1(C)O2 (relative stereo) | 14.1 µM |  |  |
| CC(C)=CCC/C(C)=C/CC/C(C)=C/CC[C@]1(C)CCc2cc(O)cc(C)c2O1 [DELTA-TOCOTRIENOL] | 5.3 µM | 19.7 µM |  |
| CCC(C)C(=O)c1c(O)cc(O)c(C/C=C(\C)CCC=C(C)C)c1O (stereo not drawn) |  | 12.4 µM |  |
| C=C1[C@@H](Cc2c(O)cc(O)c(C(=O)[C@@H](C)CC)c2O)CCC(C)(C)[C@@H]1CC=C(C)C | 0.8 µM | 15.2 µM | 20 |
| CC[C@H](C)C(=O)c1c(O)cc(O)c(CC(CCC(C)(C)O)/C(C)=C/CC=C(C)C)c1O (stereo partly drawn) | 8.3 µM |  |  |
| CC(C)=CCC/C(C)=C/Cc1c(O)cc(O)c(C(=O)C(C)C)c1O | 12.5 µM | 16.4 µM |  |
| CCC(C)C(=O)c1c(O)cc(O)c2c1O[C@](C)(CCC=C(C)C)[C@@H](O)C2 (stereo partly drawn) [EMPETRIKARINOL B] |  | 10 µM |  |
